{"source": "ChEMBL document CHEMBL3124852", "about": "“Synthesis and evaluation of (-)-Massoialactone and analogues as potential anticancer and anti-inflammatory agents” (Eur J Med Chem, 2014)", "key": {"[1]": {"system": "HT-29", "assay": "Cytotoxicity against human HT-29 cells after 72 hrs by MTT assay", "type": "functional, cell-based", "details": "HT-29, 72 h", "in_short": "(§1)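 Tumour cells plated at 10⁵ cells/mL (adherent) or 3 × 10⁵ cells/mL (leukaemias) in medium with fetal bovine serum, 2 mM glutamine, penicillin/streptomycin, 37 °C, 5% CO₂. Compounds ([…], 0.1% DMSO) added for 72 h; MTT (5 mg/mL stock) added at 69 h, formazan dissolved in DMSO after 3 h, read at 595 nm. IC50 with 95% CI from nonlinear regression, two experiments.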"}, "[2]": {"system": "K562", "assay": "Cytotoxicity against human K562 cells after 72 hrs by MTT assay", "type": "functional, cell-based", "details": "K562, 72 h", "in_short": "as §1"}, "[3]": {"assay": "Cytotoxicity against LPS-stimulated Balb/c mouse peritoneal macrophages assessed as cell viability at 6.2 ug/ml after 24 hrs by MTT assay relative to control", "type": "cell-based, Peritoneal macrophage cell", "details": "read-out: Activity", "in_short": "(§2)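 Adherent thioglycollate-elicited Balb/c peritoneal macrophages exposed 24 h to compound (3.1–25.0 µg/mL) and/or LPS (1 µg/mL), then MTT (5 mg/mL stock) added for 4 h; formazan dissolved in DMSO, absorbance 550 nm. Cell death % = (1 − A_test/A_control) × 100. Quadruplicate wells, three independent experiments; mean ± SD.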"}, "[4]": {"assay": "Cytotoxicity against LPS-stimulated Balb/c mouse peritoneal macrophages assessed as cell viability after 24 hrs by MTT assay", "type": "cell-based", "details": "peritoneal macrophage cell", "in_short": "as §2"}, "[5]": {"assay": "Cytotoxicity against LPS-stimulated Balb/c mouse peritoneal macrophages assessed as cell viability at 25 ug/ml after 24 hrs by MTT assay relative to control", "type": "cell-based, Peritoneal macrophage cell", "details": "read-out: Activity", "in_short": "as §2"}, "[6]": {"system": "MCF7", "assay": "Cytotoxicity against human MCF7 cells after 72 hrs by MTT assay", "type": "functional, cell-based", "details": "MCF7, 72 h"}, "[7]": {"system": "NCI-H292", "assay": "Cytotoxicity against human NCI-H292 cells after 72 hrs by MTT assay", "type": "functional, cell-based", "details": "NCI-H292, 72 h", "in_short": "as §1"}, "[8]": {"assay": "Cytotoxicity against LPS-stimulated Balb/c mouse peritoneal macrophages assessed as cell viability at 3.1 ug/ml after 24 hrs by MTT assay relative to control", "type": "cell-based, Peritoneal macrophage cell", "details": "read-out: Activity", "in_short": "as §2"}, "[9]": {"assay": "Cytotoxicity against LPS-stimulated Balb/c mouse peritoneal macrophages assessed as cell viability at 12.5 ug/ml after 24 hrs by MTT assay relative to control", "type": "cell-based, Peritoneal macrophage cell", "details": "read-out: Activity", "in_short": "as §2"}, "[10]": {"system": "HL-60", "assay": "Cytotoxicity against human HL60 cells after 72 hrs by MTT assay", "type": "functional, cell-based", "details": "HL-60, 72 h", "in_short": "as §1"}, "[11]": {"assay": "Antiinflammatory activity in Balb/c mouse peritoneal macrophages assessed as reduction in LPS-induced nitric oxide production at 3.1 ug/ml after 24 hrs by Griess method relative to control", "type": "functional, Peritoneal macrophage cell", "in_short": "(§3)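 Thioglycollate-elicited (2.5 mL 3%, i.p., 72 h) peritoneal cells from Balb/c mice, viability checked by trypan blue, cultured at 5 × 10⁶ cells/mL in RPMI-1640 + 10% FBS; non-adherent cells removed after 2 h at 37 °C, 5% CO₂. Adherent macrophages treated with compound plus LPS (1 µg/mL) 24 h; supernatant collected. Mean ± SD of three independent experiments; ANOVA with Newman-Keuls versus medium-only cells.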"}, "[12]": {"assay": "Antiinflammatory activity in Balb/c mouse peritoneal macrophages assessed as reduction in LPS-induced TNF-alpha production at 3.1 ug/ml after 24 hrs by ELISA relative to control", "type": "functional, Peritoneal macrophage cell", "in_short": "as §3"}}, "data": [{"smiles": "O=C1C=CCC(c2ccccc2)O1", "note": "(configuration not stated)", "values": [{"measurement": "IC50", "setting": "[1]", "result": 10.9, "unit": "µg/mL"}, {"measurement": "IC50", "setting": "[2]", "result": 8.9, "unit": "µg/mL"}, {"measurement": "viability at 24 h, 6.2 ug/ml", "setting": "[3]", "result": 30.9, "unit": "%"}, {"measurement": "Activity", "setting": "[4]", "result": "Dose-dependent effect"}, {"measurement": "viability at 24 h, 25 ug/ml", "setting": "[5]", "result": 7.4, "unit": "%"}, {"measurement": "IC50", "setting": "[6]", "result": 22.9, "unit": "µg/mL"}, {"measurement": "IC50", "setting": "[7]", "result": 9.1, "unit": "µg/mL"}, {"measurement": "viability at 24 h, 3.1 ug/ml", "setting": "[8]", "result": 34.5, "unit": "%"}, {"measurement": "viability at 24 h, 12.5 ug/ml", "setting": "[9]", "result": 1, "unit": "%"}, {"measurement": "IC50", "setting": "[10]", "result": 13.2, "unit": "µg/mL"}]}, {"smiles": "O=C1C=CCC(COc2ccccc2)O1", "note": "(configuration not stated)", "values": [{"measurement": "IC50", "setting": "[1]", "result": 4.4, "unit": "µg/mL"}, {"measurement": "IC50", "setting": "[2]", "result": 2.9, "unit": "µg/mL"}, {"measurement": "Activity", "setting": "[11]", "result": 5.2, "unit": "µM"}, {"measurement": "viability at 24 h, 6.2 ug/ml", "setting": "[3]", "result": 47.3, "unit": "%"}, {"measurement": "Activity", "setting": "[4]", "result": "Dose-dependent effect"}, {"measurement": "viability at 24 h, 25 ug/ml", "setting": "[5]", "result": 0, "unit": "%"}, {"measurement": "IC50", "setting": "[6]", "result": 22.5, "unit": "µg/mL"}, {"measurement": "IC50", "setting": "[7]", "result": 0.8, "unit": "µg/mL"}, {"measurement": "viability at 24 h, 3.1 ug/ml", "setting": "[8]", "result": 93, "unit": "%"}, {"measurement": "viability at 24 h, 12.5 ug/ml", "setting": "[9]", "result": 0, "unit": "%"}, {"measurement": "IC50", "setting": "[10]", "result": 5.4, "unit": "µg/mL"}, {"measurement": "Activity", "setting": "[12]", "result": 112.4, "unit": "pg/mL"}]}, {"smiles": "C=CCCC1CC=CC(=O)O1", "note": "(configuration not stated)", "values": [{"measurement": "IC50", "setting": "[1]", "result": "> 100", "unit": "µg/mL"}, {"measurement": "viability at 24 h, 6.2 ug/ml", "setting": "[3]", "result": 45.4, "unit": "%"}, {"measurement": "Activity", "setting": "[4]", "result": "Dose-dependent effect"}, {"measurement": "viability at 24 h, 25 ug/ml", "setting": "[5]", "result": 2.5, "unit": "%"}, {"measurement": "IC50", "setting": "[6]", "result": "> 100", "unit": "µg/mL"}, {"measurement": "IC50", "setting": "[7]", "result": "> 100", "unit": "µg/mL"}, {"measurement": "viability at 24 h, 3.1 ug/ml", "setting": "[8]", "result": 57, "unit": "%"}, {"measurement": "viability at 24 h, 12.5 ug/ml", "setting": "[9]", "result": 19.7, "unit": "%"}]}, {"smiles": "C=CCOCC1CC=CC(=O)O1", "note": "(configuration not stated)", "values": [{"measurement": "IC50", "setting": "[1]", "result": 18.4, "unit": "µg/mL"}, {"measurement": "IC50", "setting": "[2]", "result": 50, "unit": "µg/mL"}, {"measurement": "Activity", "setting": "[11]", "result": 2.7, "unit": "µM"}, {"measurement": "viability at 24 h, 6.2 ug/ml", "setting": "[3]", "result": 77.2, "unit": "%"}, {"measurement": "Activity", "setting": "[4]", "result": "Dose-dependent effect"}, {"measurement": "viability at 24 h, 25 ug/ml", "setting": "[5]", "result": 7.7, "unit": "%"}, {"measurement": "IC50", "setting": "[6]", "result": 44.6, "unit": "µg/mL"}, {"measurement": "IC50", "setting": "[7]", "result": 16.6, "unit": "µg/mL"}, {"measurement": "viability at 24 h, 3.1 ug/ml", "setting": "[8]", "result": 100, "unit": "%"}, {"measurement": "viability at 24 h, 12.5 ug/ml", "setting": "[9]", "result": 51.1, "unit": "%"}, {"measurement": "IC50", "setting": "[10]", "result": 25.5, "unit": "µg/mL"}, {"measurement": "Activity", "setting": "[12]", "result": 210, "unit": "pg/mL"}]}, {"smiles": "CCCCC[C@@H]1CC=CC(=O)O1", "values": [{"measurement": "IC50", "setting": "[1]", "result": 22.6, "unit": "µg/mL"}, {"measurement": "IC50", "setting": "[2]", "result": 20.2, "unit": "µg/mL"}, {"measurement": "IC50", "setting": "[6]", "result": 60, "unit": "µg/mL"}, {"measurement": "IC50", "setting": "[7]", "result": 11.3, "unit": "µg/mL"}, {"measurement": "IC50", "setting": "[10]", "result": 16, "unit": "µg/mL"}]}, {"smiles": "CCC1CC=CC(=O)O1", "note": "(configuration not stated)", "values": [{"measurement": "IC50", "setting": "[1]", "result": "> 100", "unit": "µg/mL"}, {"measurement": "IC50", "setting": "[6]", "result": "> 100", "unit": "µg/mL"}, {"measurement": "IC50", "setting": "[7]", "result": "> 100", "unit": "µg/mL"}]}, {"smiles": "COc1cccc2c1C(=O)c1c(O)c3c(c(O)c1C2=O)C[C@@](O)(C(=O)CO)C[C@@H]3O[C@H]1C[C@H](N)[C@H](O)[C@H](C)O1", "note": "[DOXORUBICIN]", "values": [{"measurement": "IC50", "setting": "[2]", "result": 0.26, "unit": "µg/mL"}, {"measurement": "IC50", "setting": "[7]", "result": 0.02, "unit": "µg/mL"}]}]}
